Measured values: ChEMBL document CHEMBL4390675, “Dopamine D4 Receptor-Selective Compounds Reveal Structure-Activity Relationships that Engender Agonist Efficacy” (J Med Chem, 2019)
pEC50, pIC50, pKi: −log10 of the molar value. Active and inactive are the calls of the source. The calls are words filed in the database; no cut-off is given here.

How the values were obtained:
D(3) dopamine receptor [1] = biological target: T1, D(3) dopamine receptor (Homo sapiens, UniProt P35462); experiment: Displacement of [3H]N-methylspiperone from human D3 receptor expressed in HEK293 cell membranes measured after 60 mins by scintillation counting method
Outline: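 HEK293 cells stably expressing human D3R; membranes in EBSS buffer pH 7.4, stored at −80 °C. 20 μg protein/well with 0.4 nM [3H]N-methylspiperone (final), half-log dilutions in 30% DMSO, in triplicate. 60 min at room temperature, then GF/B filtration. Nonspecific binding with 10 μM (+)-butaclamol.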

D(4) dopamine receptor [2] = biological target: T2, D(4) dopamine receptor (Homo sapiens, UniProt P21917); experiment: Displacement of [3H]N-methylspiperone from human D4.4 receptor expressed in HEK293 cell membranes measured after 60 mins by scintillation counting method
T2 sequence (P21917 whole entry): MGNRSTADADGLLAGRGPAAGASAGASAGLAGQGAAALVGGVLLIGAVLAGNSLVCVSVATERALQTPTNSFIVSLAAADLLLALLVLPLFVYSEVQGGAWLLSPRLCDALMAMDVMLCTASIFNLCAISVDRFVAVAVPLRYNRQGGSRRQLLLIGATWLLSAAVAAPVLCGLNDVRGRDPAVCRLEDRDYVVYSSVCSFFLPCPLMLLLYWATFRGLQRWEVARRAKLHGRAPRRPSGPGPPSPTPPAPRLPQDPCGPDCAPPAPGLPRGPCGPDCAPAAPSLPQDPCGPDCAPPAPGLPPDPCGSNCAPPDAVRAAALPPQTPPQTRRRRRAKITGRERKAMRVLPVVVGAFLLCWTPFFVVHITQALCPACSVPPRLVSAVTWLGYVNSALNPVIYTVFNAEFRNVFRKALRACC
Outline: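 Frozen HEK293 membranes stably expressing human D4.4R (30 μg/well) in EBSS-bicarbonate buffer, pH 7.4, were incubated with 0.4 nM [3H]N-methylspiperone and half-log compound dilutions (30% DMSO vehicle) for 60 min at room temperature. Nonspecific binding was defined by 10 μM (+)-butaclamol. Samples were filtered on GF/B filters and counted by scintillation.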

D(2) dopamine receptor [3] = biological target: T3, D(2) dopamine receptor (Homo sapiens, UniProt P14416); experiment: Agonist activity at human D2L receptor expressed in CHOK1 cells assessed as inhibition of forskolin-induced cAMP accumulation measured after 30 mins by Eu-cAMP tracer based TR-FRET assay; format: cell-based
Outline: (§1)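 LANCE Ultra TR-FRET cAMP assay in CHO-K1 cells stably expressing human D2R long isoform or D4R. Cells were plated in HBSS/5 mM HEPES/0.2 μM metabisulfite, then immediately given compound plus forskolin (10 μM final) for 30 min at room temperature. Eu-cAMP tracer and ULight-anti-cAMP were added for 2 h in the dark. Values are % of maximal dopamine signal, nonlinear regression of triplicate runs, n = 3–4.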

D(2) dopamine receptor [4] = biological target: T3, D(2) dopamine receptor; experiment: Antagonist activity at human D2L receptor expressed in CHOK1 cells assessed as suppression of dopamine-induced inhibition of forskolin-stimulated cAMP accumulation measured after 30 mins by Eu-cAMP tracer based TR-FRET assay relative to dopamine; format: cell-based; conditions: 0.5 h
D(4) dopamine receptor [5] = biological target: T2, D(4) dopamine receptor; experiment: Agonist activity at human D4 receptor expressed in CHOK1 cells assessed as inhibition of forskolin-induced cAMP accumulation measured after 30 mins by Eu-cAMP tracer based TR-FRET assay; format: functional, cell-based; conditions: for pEC50: read-out: EC50; outline: as §1
D(4) dopamine receptor [6] = biological target: T2, D(4) dopamine receptor; experiment: Antagonist activity at human D4 receptor expressed in CHOK1 cells assessed as suppression of dopamine-induced inhibition of forskolin-stimulated cAMP accumulation measured after 30 mins by Eu-cAMP tracer based TR-FRET assay; format: functional, cell-based
D(2) dopamine receptor [7] = biological target: T3, D(2) dopamine receptor; experiment: Agonist activity at human D2L receptor expressed in CHOK1 cells assessed as induction of beta-arrestin recruitment measured after 90 mins by luminescence assay; format: cell-based
Outline: (§2)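 PathHunter enzyme-complementation assay in CHO-K1 cells stably expressing human D2R long isoform, D3R or D4R, seeded overnight in Ham's F12/10% FBS. Compounds were diluted in PBS with 0.2 μM sodium metabisulfite and applied at multiple concentrations for 90 min at 37 °C. Detection reagent was added for 45–60 min at room temperature, then luminescence was read. Values are % of maximal dopamine response, from nonlinear regression of triplicate runs, mean ± SEM, n = 3–4.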

D(2) dopamine receptor [8] = biological target: T3, D(2) dopamine receptor; experiment: Antagonist activity at human D2L receptor expressed in CHOK1 cells assessed as inhibition of dopamine-induced beta-arrestin recruitment measured after 90 mins by luminescence assay relative to control; format: cell-based
Outline: (§3)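 Antagonist-mode PathHunter β-arrestin assay in CHO-K1 cells stably expressing human D2R long isoform or D3R, seeded overnight. Compound dilutions in PBS with 0.2 μM metabisulfite were co-incubated with an EC80 dopamine concentration for 90 min at 37 °C. Detection reagent was added for 45–60 min at room temperature, then luminescence was read. Values are % of dopamine EC80 response, from nonlinear regression of triplicate runs, n = 3–4.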

D(2) dopamine receptor [9] = biological target: T3, D(2) dopamine receptor; experiment: Antagonist activity at human D2L receptor expressed in CHOK1 cells assessed as inhibition of dopamine-induced beta-arrestin recruitment measured after 90 mins by luminescence assay; format: cell-based; outline: as §3
D(3) dopamine receptor [10] = biological target: T1, D(3) dopamine receptor; experiment: Agonist activity at human D3 receptor expressed in CHOK1 cells assessed as induction of beta-arrestin recruitment measured after 90 mins by luminescence assay; format: cell-based; conditions: for pEC50: read-out: EC50; outline: as §2
D(3) dopamine receptor [11] = biological target: T1, D(3) dopamine receptor; experiment: Antagonist activity at human D3 receptor expressed in CHOK1 cells assessed as inhibition of dopamine-induced beta-arrestin recruitment measured after 90 mins by luminescence assay; format: cell-based; conditions: for pIC50: read-out: IC50; outline: as §3
D(4) dopamine receptor [12] = biological target: T2, D(4) dopamine receptor; experiment: Agonist activity at human D4 receptor expressed in CHOK1 cells assessed as induction of beta-arrestin recruitment measured after 90 mins by luminescence assay; format: cell-based; outline: as §2
D(4) dopamine receptor [13] = biological target: T2, D(4) dopamine receptor; experiment: Antagonist activity at human D4 receptor expressed in CHOK1 cells assessed as inhibition of dopamine-induced beta-arrestin recruitment measured after 90 mins by luminescence assay; format: cell-based; conditions: for pIC50: read-out: IC50
D(3) dopamine receptor [14] = biological target: T1, D(3) dopamine receptor; experiment: Displacement of [3H](R)-(+)-7-OH-DPAT from human D3 receptor expressed in HEK293 cell membranes measured after 90 mins by scintillation counting method
Outline: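 Fresh HEK293 hD3R membranes (40 μg/well) in 50 mM Tris, 10 mM MgCl2, 1 mM EDTA, pH 7.4 were incubated with 0.5 nM [3H]-(R)-(+)-7-OH-DPAT and half-log compound dilutions in 30% DMSO for 90 min at room temperature. Nonspecific binding was defined with 10 μM (+)-butaclamol. Samples were filtered on PEI-soaked GF/B filters and counted by scintillation.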

D(4) dopamine receptor [15] = biological target: T2, D(4) dopamine receptor; experiment: Displacement of [3H](R)-(+)-7-OH-DPAT from human D4.4 receptor expressed in HEK293 cell membranes measured after 90 mins by scintillation counting method
Outline: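 HEK293 cells stably expressing human D4.4R; membranes used fresh in 50 mM Tris, 10 mM MgCl2, 1 mM EDTA, pH 7.4. 60 μg protein/well with 3 nM [3H]-(R)-(+)-7-OH-DPAT (final), half-log dilutions in 30% DMSO, in triplicate. 90 min at room temperature, then GF/B filtration. Nonspecific binding with 10 μM (+)-butaclamol.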

D(2) dopamine receptor [16] = biological target: T3, D(2) dopamine receptor; experiment: Agonist activity at human D2L receptor expressed in CHOK1 cells assessed as inhibition of forskolin-induced cAMP accumulation measured after 30 mins by Eu-cAMP tracer based TR-FRET assay relative to dopamine; format: cell-based; conditions: 0.5 h
[17] = biological target: T4, D(4) dopamine receptor (Homo sapiens) (UniProt P21917); experiment: Agonist activity at human D4 receptor expressed in CHOK1 cells assessed as inhibition of forskolin-induced cAMP accumulation measured after 30 mins by Eu-cAMP tracer based TR-FRET assay relative to dopamine; format: functional, cell-based; outline: as §1
T4 sequence (whole entry): T2 sequence (P21917 whole entry)

[18] = biological target: T4, D(4) dopamine receptor (Homo sapiens); experiment: Antagonist activity at human D4 receptor expressed in CHOK1 cells assessed as suppression of dopamine-induced inhibition of forskolin-stimulated cAMP accumulation measured after 30 mins by Eu-cAMP tracer based TR-FRET assay relative to dopamine; format: functional, cell-based; set-up: concentration or dose not given beside the values
D(2) dopamine receptor [19] = biological target: T3, D(2) dopamine receptor; experiment: Agonist activity at human D2L receptor expressed in CHOK1 cells assessed as induction of beta-arrestin recruitment measured after 90 mins by luminescence assay relative to control; format: cell-based
Outline: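 PathHunter enzyme-complementation assay in CHO-K1 cells stably expressing human D2R long isoform, seeded 2625 cells/well and incubated overnight. Compounds diluted in PBS with 0.2 μM sodium metabisulfite, tested at multiple concentrations, 90 min at 37 °C. Detection reagent then 45–60 min at room temperature, luminescence read. Normalized to maximal dopamine response. Nonlinear regression of triplicate runs, n = 3–4.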

D(3) dopamine receptor [20] = biological target: T1, D(3) dopamine receptor; experiment: Agonist activity at human D3 receptor expressed in CHOK1 cells assessed as induction of beta-arrestin recruitment measured after 90 mins by luminescence assay relative to control; format: cell-based; outline: as §2
D(3) dopamine receptor [21] = biological target: T1, D(3) dopamine receptor; experiment: Antagonist activity at human D3 receptor expressed in CHOK1 cells assessed as inhibition of dopamine-induced beta-arrestin recruitment measured after 90 mins by luminescence assay relative to control; format: cell-based; outline: as §3
[22] = biological target: T4, D(4) dopamine receptor (Homo sapiens); experiment: Agonist activity at human D4 receptor expressed in CHOK1 cells assessed as induction of beta-arrestin recruitment measured after 90 mins by luminescence assay relative to control; format: cell-based; outline: as §2
[23] = biological target: T4, D(4) dopamine receptor (Homo sapiens); experiment: Antagonist activity at human D4 receptor expressed in CHOK1 cells assessed as inhibition of dopamine-induced beta-arrestin recruitment measured after 90 mins by luminescence assay relative to control; format: cell-based; set-up: concentration or dose not given beside the values
[24] = biological target: D(1A) dopamine receptor (Homo sapiens) (UniProt P21728); experiment: Agonist activity at D1 receptor (unknown origin) stably expressed in CHOK1 cells assessed as induction of beta-arrestin recruitment measured after 90 mins by luminescence assay; format: cell-based
[25] = biological target: D(1B) dopamine receptor (Homo sapiens) (UniProt P21918); experiment: Agonist activity at D5 receptor (unknown origin) stably expressed in CHOK1 cells assessed as induction of beta-arrestin recruitment measured after 90 mins by luminescence assay; format: cell-based
[26] = biological target: D(1A) dopamine receptor (Homo sapiens) (UniProt P21728); experiment: Antagonist activity at D1 receptor (unknown origin) stably expressed in CHOK1 cells assessed as inhibition of dopamine-induced beta-arrestin recruitment measured after 90 mins by luminescence assay; format: cell-based
[27] = biological target: D(1B) dopamine receptor (Homo sapiens) (UniProt P21918); experiment: Antagonist activity at D5 receptor (unknown origin) stably expressed in CHOK1 cells assessed as inhibition of dopamine-induced beta-arrestin recruitment measured after 90 mins by luminescence assay; format: cell-based

T3 sequence (P14416 whole entry, canonical isoform): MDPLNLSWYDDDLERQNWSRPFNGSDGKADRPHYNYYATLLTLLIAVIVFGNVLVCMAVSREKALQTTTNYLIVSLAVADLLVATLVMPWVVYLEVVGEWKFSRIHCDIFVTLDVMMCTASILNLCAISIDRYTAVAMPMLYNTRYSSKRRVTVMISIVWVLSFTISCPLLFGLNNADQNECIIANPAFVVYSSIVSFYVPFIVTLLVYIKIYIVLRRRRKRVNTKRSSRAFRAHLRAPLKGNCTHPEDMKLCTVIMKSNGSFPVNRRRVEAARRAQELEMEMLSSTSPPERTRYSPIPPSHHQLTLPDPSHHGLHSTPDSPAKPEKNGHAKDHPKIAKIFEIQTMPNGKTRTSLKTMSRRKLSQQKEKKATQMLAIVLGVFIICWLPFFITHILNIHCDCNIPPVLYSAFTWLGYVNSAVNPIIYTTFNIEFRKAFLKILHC
Chain of D(1B) dopamine receptor (Homo sapiens) (P21918 whole entry): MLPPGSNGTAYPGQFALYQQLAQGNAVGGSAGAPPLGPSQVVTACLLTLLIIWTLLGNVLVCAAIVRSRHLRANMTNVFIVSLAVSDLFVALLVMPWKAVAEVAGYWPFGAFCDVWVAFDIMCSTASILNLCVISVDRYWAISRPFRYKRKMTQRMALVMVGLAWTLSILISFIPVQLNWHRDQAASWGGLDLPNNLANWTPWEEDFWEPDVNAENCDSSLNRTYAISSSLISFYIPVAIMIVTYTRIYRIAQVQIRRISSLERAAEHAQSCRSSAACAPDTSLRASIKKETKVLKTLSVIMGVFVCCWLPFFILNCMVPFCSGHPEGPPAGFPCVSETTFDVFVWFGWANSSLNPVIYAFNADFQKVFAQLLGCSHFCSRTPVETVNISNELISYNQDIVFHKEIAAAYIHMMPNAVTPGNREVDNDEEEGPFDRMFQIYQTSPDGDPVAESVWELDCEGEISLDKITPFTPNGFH
Chain of D(1A) dopamine receptor (Homo sapiens) (P21728 whole entry): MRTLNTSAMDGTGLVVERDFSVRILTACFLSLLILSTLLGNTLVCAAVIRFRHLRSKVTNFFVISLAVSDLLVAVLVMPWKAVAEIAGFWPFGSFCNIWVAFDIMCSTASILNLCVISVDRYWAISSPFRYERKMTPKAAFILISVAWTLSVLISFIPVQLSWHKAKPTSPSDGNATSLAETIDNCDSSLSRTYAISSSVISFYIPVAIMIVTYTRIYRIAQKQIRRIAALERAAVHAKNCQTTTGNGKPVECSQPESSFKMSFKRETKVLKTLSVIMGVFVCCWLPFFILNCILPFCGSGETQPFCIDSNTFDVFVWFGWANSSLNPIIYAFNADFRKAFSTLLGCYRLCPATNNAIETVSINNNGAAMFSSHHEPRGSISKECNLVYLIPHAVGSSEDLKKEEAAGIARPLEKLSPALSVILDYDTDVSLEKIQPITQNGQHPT
T1 sequence (P35462 whole entry): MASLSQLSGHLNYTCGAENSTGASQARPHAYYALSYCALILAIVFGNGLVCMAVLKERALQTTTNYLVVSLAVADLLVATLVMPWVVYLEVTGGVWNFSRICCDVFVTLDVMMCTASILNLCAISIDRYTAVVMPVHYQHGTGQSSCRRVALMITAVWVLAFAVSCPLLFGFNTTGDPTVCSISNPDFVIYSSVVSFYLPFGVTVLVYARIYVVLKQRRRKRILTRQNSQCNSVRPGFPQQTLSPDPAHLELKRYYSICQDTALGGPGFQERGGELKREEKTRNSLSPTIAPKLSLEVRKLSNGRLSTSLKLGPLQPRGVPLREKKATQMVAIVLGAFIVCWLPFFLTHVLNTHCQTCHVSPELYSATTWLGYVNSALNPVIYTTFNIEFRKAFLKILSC

SMILES	pKi (D(3) dopamine receptor [1])	pKi (D(4) dopamine receptor [2])	EC50 (D(2) dopamine receptor [3])	inhibition (INH) (D(2) dopamine receptor [4])	EC50 (D(4) dopamine receptor [5])	pIC50 (D(4) dopamine receptor [6])	EC50 (D(2) dopamine receptor [7])	INH (D(2) dopamine receptor [8])	IC50 (D(2) dopamine receptor [9])	EC50 (D(3) dopamine receptor [10])	IC50 (D(3) dopamine receptor [11])	EC50 (D(4) dopamine receptor [12])	pIC50 (D(4) dopamine receptor [13])	pKi (D(3) dopamine receptor [14])	pKi (D(4) dopamine receptor [15])	Emax (D(2) dopamine receptor [16])	pEC50 (D(4) dopamine receptor [5])	Emax (D(2) dopamine receptor [19])	Emax (D(3) dopamine receptor [20])	pEC50 (D(3) dopamine receptor [10])	further results
O=C(CN1CCN(c2ccc(Cl)cn2)CC1)Nc1cccnc1	< 4.30	5.30	Not Active	100%	Not Active	4.40	Not Active	Not Active	Not Active	Not Active	Not Active	Not Active	4.63	–	–	–	–	–	–	–	–
Cc1cccc(NC(=O)CN2CCN(c3ccccn3)CC2)c1	< 5.00	6.67	–	–	–	7.08	–	–	–	–	–	–	6.50	5.19	8.72	19%	8.44	23.9%	49.4%	5.20	Emax [17]: 64.2%; inhibition [18]: 43.2%; inhibition (D(3) dopamine receptor [21]): inactive; pIC50 (D(3) dopamine receptor [11]): < 4.00; Emax [22]: 30.7%; pEC50 (D(4) dopamine receptor [12]; read-out: EC50): 6.40; inhibition [23]: 78.9%; Activity [24]: inactive; Activity [25]: inactive; inhibition [26]: inactive; inhibition [27]: inactive
Cc1cccc(NC(=O)CCN2CCN(c3ccccn3)CC2)c1	5.42	6.53	–	–	–	5.79	–	77.7%	–	–	–	Not Active	5.96	6.11	7.49	79.7%	6.21	44.1%	41.4%	5.80	pIC50 (D(3) dopamine receptor [11]): < 4.30; Activity [24]: inactive; Activity [25]: inactive; inhibition [26]: inactive; inhibition [27]: inactive
O=C(CN1CCN(c2ccccn2)CC1)Nc1cncnc1	< 4.30	4.41	Not Active	98.1%	Not Active	< 4.00	Not Active	Not Active	Not Active	Not Active	Not Active	Not Active	–	–	–	–	–	–	–	–	IC50 (D(4) dopamine receptor [13]): Not Active
